Screening results deposited in PubChem by Broad Institute.
This excerpt belongs to a sample that is enriched for hits.
GASC1 inh: KDM4C (human) demethylase inhibition | Q9H3R0 | GST-KDM4C 2-372, H3K9me3 peptide, LANCE TR-FRET | inhibition, % at 12.5 µM | 96,000 tested, 0.15% active | AID 720574;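 active = mean replicate inhibition above about 25%, with at least 55% of replicates also reaching it, limit read from the data, passing the limit was not always enough; inconclusive = only one of those two conditions met; inactive = neither condition met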
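Material: N-terminal GST-fused human GASC-1 (KDM4C) fragment, residues 2-372. Input: 10 nM enzyme. Incubation: enzyme reaction 30 min, then detection 60 min, both room temperature. Doses: one test concentration per compound. Read-out basis: inhibition from TR-FRET ratio decrease. Detection: LANCE TR-FRET, excitation 340 nm, emissions 618 and 671 nm.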
IDH1 mut inh: blocks human IDH1 R132H reductase activity. inhibition, % at 10 µM. diaphorase/resazurin fluorescence, 60 min. O75874. 70,000 tested, 0.18% active; in the data active = inhibition above about 34%; inconclusive = no clear call, values can overlap the other calls; inactive = below about 11%
Target sequence (O75874 whole entry R132H): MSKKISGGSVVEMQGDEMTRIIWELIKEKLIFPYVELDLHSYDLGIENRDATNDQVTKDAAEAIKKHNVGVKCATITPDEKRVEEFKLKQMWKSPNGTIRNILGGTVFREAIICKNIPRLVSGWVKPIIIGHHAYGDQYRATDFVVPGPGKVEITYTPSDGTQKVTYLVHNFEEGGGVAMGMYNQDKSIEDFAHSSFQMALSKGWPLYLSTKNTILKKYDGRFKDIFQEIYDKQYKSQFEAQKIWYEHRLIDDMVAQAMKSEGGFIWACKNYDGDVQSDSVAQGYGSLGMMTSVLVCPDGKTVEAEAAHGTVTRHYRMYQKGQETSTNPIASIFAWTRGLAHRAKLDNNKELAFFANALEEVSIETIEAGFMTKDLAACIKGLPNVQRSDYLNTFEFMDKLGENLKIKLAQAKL
Hits are given with their value; . = inactive; ? = inconclusive; / = no result shown.

SMILES | GASC1 inh | IDH1 mut inh
CN(C)c1ccc2c(c1)[C@@H]1C[C@@H](CC(=O)N3CCCCC3)O[C@H](CO)[C@@H]1O2 | . | /
COCC(=O)N(C)C[C@@H]1Oc2ncc(C#Cc3cccnc3)cc2C(=O)N([C@@H](C)CO)C[C@H]1C | 37.4 | .
CS(=O)(=O)N(CC(=O)Nc1ccc(C(F)(F)F)cc1)c1ccccc1Cl | / | .
COC(=O)C1=CO[C@@H](O[C@@H]2O[C@H](CO)[C@@H](O)[C@H](O)[C@H]2O)[C@@H]2[C@@H](CO)C=C[C@H]12 | / | .
C/C=C/c1ccc2c(c1)O[C@@H](CN(C)C(=O)Cc1cccnc1)[C@H](C)CN([C@@H](C)CO)S2(=O)=O | . | 46
CN(C)CC#Cc1ccc([C@@H]2[C@@H](CO)N3CCCCN(S(=O)(=O)c4ccccc4)C[C@@H]23)cc1 | 32 | /
C[C@@H]1CN([C@@H](C)CO)C(=O)c2c(c3ccccc3n2C)-c2ccccc2CO[C@@H]1CN(C)Cc1ccc(O)cc1 | . | /
COC(=O)C[C@@H]1C[C@@H]2c3cc(NC(=O)Nc4ccccc4F)ccc3O[C@@H]2[C@@H](CO)O1 | 41.0 | 81.5
CCn1c(SCC(=O)Nc2cc(Cl)ccc2Cl)nnc1-c1ccccc1OC | / | .
COc1ccc(CN2C(=O)c3cccc4cccc(c34)C2=O)cc1S(=O)(=O)N1CCOCC1 | / | .
O=C(N[C@@H]1CC[C@@H](CCNS(=O)(=O)Cc2ccccc2)O[C@@H]1CO)c1ccc2c(c1)OCO2 | . | .
COCCNC(=O)C[C@H]1C[C@@H]2c3cc(N(C)C)ccc3O[C@@H]2[C@H](CO)O1 | . | .
CC(C)CC#Cc1ccc([C@@H]2[C@@H](CO)N3CCCCN(S(=O)(=O)c4ccc(F)cc4)C[C@H]23)cc1 | . | /
CCCNC(=O)C[C@H]1C[C@H]2c3cc(N(C)C)ccc3O[C@H]2[C@H](CO)O1 | 49.0 | /
COC(CCc1ccc(O)c(O)c1)CC(=O)CCc1ccc(O)c(O)c1 (stereo not given) | / | 52
CO[C@@H]1CN(C)C(=O)c2cc(NC(=O)c3ccccc3)ccc2OC[C@H](C)N(C(C)=O)C[C@H]1C | . | .
COc1ccc(S(=O)(=O)Nc2ccc3c(c2)[C@H]2C[C@@H](CC(=O)NCC4CC4)O[C@H](CO)[C@H]2O3)cc1 | 43.5 | 74.0
CN1C(=O)c2cc(NC(=O)C3CC3)ccc2OC[C@@H]2O[C@@H](CC(=O)O)CC[C@@H]21 | . | /
C[C@@H]1CN([C@@H](C)CO)C(=O)c2cc(C#CCc3ccccc3)cnc2O[C@@H]1CN(C)Cc1ccc(C(=O)O)cc1 | . | .
Cc1ccc(C)c(NC(=O)CCn2cnc3ccccc3c2=O)c1 | / | .
O=C(CN1CCOCC1)NCC[C@H]1CC[C@H](NC(=O)Nc2ccc(F)cc2)[C@H](CO)O1 | 68.5 | 73.1
Cc1cc(OCC(=O)Nc2ccccc2C(=O)NC2CCCCC2)ccc1Br | / | .
CN(C)c1ccc2c(c1)[C@H]1C[C@H](CC(=O)NCc3ccccc3)O[C@@H](CO)[C@H]1O2 | 35.6 | .
Cc1nnc(SCC(=O)N2N=CCC2c2ccccc2)s1 (stereo not given) | / | .
COc1ccc(CN(C)C[C@@H]2Oc3ccc(NC(=O)C4CCCCC4)cc3CC(=O)N([C@@H](C)CO)C[C@H]2C)cc1 | 84.7 | 106.1
SMILES | GASC1 inh | IDH1 mut inh
CCCCCCC[C@@H](O)CC(=O)CCc1ccc(O)c(OC)c1 | / | .
Cc1ccc(NC(=O)c2oc3ccccc3c2NC(=O)Cc2coc3ccc(C)cc23)cc1 | / | .
COc1ccc(NC(=O)Nc2ccc3c(c2)CC(=O)N([C@H](C)CO)C[C@H](C)[C@@H](CN(C)C(=O)Nc2ccccc2)O3)cc1 | . | .
CCN(CC(=O)Nc1ccc(I)cc1)S(=O)(=O)c1ccc(Cl)cc1 | / | .
COc1ccccc1-c1cnc2c(c1)C(=O)N([C@H](C)CO)C[C@H](C)[C@@H](CN(C)C)O2 | . | .
CN(C)c1ccc2c(c1)[C@@H]1C[C@@H](CC(=O)NCc3ccccc3)O[C@H](CO)[C@@H]1O2 | . | .
CO[C@@H]1CN(C)C(=O)c2ccc(NC(=O)NC(C)C)cc2OC[C@H](C)N(C(=O)CC2CC2)C[C@@H]1C | 51 | .
CC(C(=O)Nc1cc(Cl)ccc1Oc1ccccc1)N(c1ccccc1)S(C)(=O)=O (stereo not given) | / | .
CN(C)c1ccc2c(c1)[C@@H]1C[C@@H](CC(=O)N3CCOCC3)O[C@@H](CO)[C@@H]1O2 | 43.8 | .
CO[C@H]1CN(C)C(=O)c2ccc(NC(=O)NC(C)C)cc2OC[C@H](C)N(C(=O)CC2CC2)C[C@@H]1C | . | /
COCC(=O)N(C)C[C@@H]1Oc2ncc(C#CC3(O)CCCC3)cc2C(=O)N([C@H](C)CO)C[C@@H]1C | . | .
COc1ccc(NC(=O)N(C)C[C@@H]2Oc3ccc(NC(=O)Nc4ccccc4)cc3CC(=O)N([C@@H](C)CO)C[C@H]2C)cc1 | . | 59
COc1ccc(Cl)cc1NC(=O)C12CCC(C)(c3nc4ccccc4nc31)C2(C)C (stereo not given) | / | .
O=C(N[C@H]1CC[C@H](CCNS(=O)(=O)Cc2ccccc2)O[C@H]1CO)c1ccc2c(c1)OCO2 | 35 | .
C/C=C/c1ccc2c(c1)O[C@@H](CN(C)Cc1ccncc1)[C@@H](C)CN([C@@H](C)CO)S2(=O)=O | . | .
O=C(CCc1ccc(O)cc1)CC(O)CCc1ccc(O)c(O)c1 (stereo not given) | / | 54
O=C(CN1CCOCC1)N[C@@H]1CC[C@H](CCNC(=O)Nc2cc(F)ccc2F)O[C@H]1CO | 31.1 | .
COC(=O)c1c(NC(=S)NCc2ccco2)sc2c1CCC2 | / | .
COCc1cn(CC[C@H]2CC[C@H](NC(=O)Nc3ccc(OC)cc3)[C@H](CO)O2)nn1 | 89 | 89
Cc1ccc(-c2nn(C)c(=O)c3ccccc23)cc1S(=O)(=O)N1CCN(CCO)CC1 | / | .
COc1ccc(-c2ccc3n(c2=O)C[C@@H]2[C@@H](CO)[C@H](C(=O)N(C)C)N(CC4CCCC4)[C@H]32)cc1 | . | /
CC(C)C[C@H](NC(=O)[C@@H](O)[C@H](N)Cc1ccccc1)C(=O)O | / | .
COc1ccc(NC(=O)CSc2ncnc3c2sc2nc(N4CCOCC4)c4c(c23)CC(C)(C)OC4)cc1 | / | .
Cc1noc(C)c1S(=O)(=O)N(C)C[C@H]1Oc2ccc(NS(=O)(=O)c3ccccc3)cc2CC(=O)N([C@@H](C)CO)C[C@@H]1C | . | .
CCCNC(=O)Nc1ccc2c(c1)OC[C@@H](C)N(C(=O)C1CCOCC1)C[C@H](C)[C@@H](OC)CN(C)C2=O | . | .
SMILES | GASC1 inh | IDH1 mut inh
CCCCCCCC/C=C/CCCCCCCC(=O)NCCc1ccc(O)c(O)c1 | / | .
Cc1noc(C)c1S(=O)(=O)N(C)C[C@H]1Oc2ccc(NS(=O)(=O)c3ccccc3)cc2CC(=O)N([C@H](C)CO)C[C@@H]1C | 45 | .
CO[C@H]1CN(C)C(=O)c2cc(NC(=O)c3ccccc3)ccc2OC[C@@H](C)N(C(C)=O)C[C@@H]1C | / | 87
COc1ccc(S(=O)(=O)NC2(C(=O)O)CCCCC2)cc1 | / | .
O=C(CN1CCOCC1)N[C@H]1CC[C@@H](CCNC(=O)Nc2cc(F)ccc2F)O[C@@H]1CO | . | .
Cc1cc(O)cc(Oc2cc(C)cc(O)c2O)c1 | / | 56
O=C(COc1ccc(C(=O)Nc2ccccc2Cl)cc1)Nc1cccc(C(F)(F)F)c1 | / | .
COCCNC(=O)C[C@@H]1C[C@@H]2c3cc(N(C)C)ccc3O[C@@H]2[C@H](CO)O1 | ? | .
COc1ccc(NC(=O)CSc2nc3ccccc3c(=O)n2-c2ccc(C)cc2)c(OC)c1 | / | .
